{"source": "paper PMC8038854", "about": "(Biochemical Journal, 2021)", "key": {"[1]": {"molecular_target": "Scribble PDZ2 R896A (human) (UniProt Q14160)", "assay": "ITC"}, "[2]": {"molecular_target": "Scribble PDZ1 H793A (human) (UniProt Q14160)", "sequence (Q14160 728-815 H793A)": "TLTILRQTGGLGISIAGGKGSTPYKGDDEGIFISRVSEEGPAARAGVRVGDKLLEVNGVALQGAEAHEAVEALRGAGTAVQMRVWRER", "assay": "ITC"}, "[3]": {"molecular_target": "Scribble PDZ3 R1044Q (human) (UniProt Q14160)", "assay": "ITC"}, "[4]": {"molecular_target": "Scribble PDZ1 Q808H (human) (UniProt Q14160)", "sequence (Q14160 728-815 Q808H)": "as the sequence (Q14160 728-815 H793A) above, with A66H, Q81H counted along it", "assay": "ITC"}, "[5]": {"molecular_target": "Scribble PDZ1 Q808H (human) (UniProt Q14160)", "assay": "ITC", "remark": "listed apart in the source"}, "[6]": {"molecular_target": "T1, Scrib PDZ2 WT (860–950) (Homo sapiens, UniProt Q14160)", "T1 sequence (Q14160 860-950)": "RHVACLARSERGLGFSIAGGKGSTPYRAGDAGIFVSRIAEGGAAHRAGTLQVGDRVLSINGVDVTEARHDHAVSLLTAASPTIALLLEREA", "assay": "ITC of PBM peptides against Scrib PDZ2 WT", "format": "binding", "how_it_was_run": "(§1)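 Recombinant human Scribble PDZ domains (wild type or point mutant) were expressed in E. coli BL21(DE3) pLysS as GST or MBP fusions and purified. Synthetic 8-mer C-terminal PBM peptides, including a pan-PDZ positive-control peptide, were titrated into protein in 25 mM Hepes pH 7.5, 150 mM NaCl at 25°C. There were 20 injections spaced 180 s apart. KD came from a 1:1 model, with ±SD from at least three independent experiments.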"}, "[7]": {"molecular_target": "T2, Scrib PDZ3 R1044Q (Homo sapiens, UniProt Q14160, R1044Q)", "T2 sequence (Q14160 1002-1094 R1044Q)": "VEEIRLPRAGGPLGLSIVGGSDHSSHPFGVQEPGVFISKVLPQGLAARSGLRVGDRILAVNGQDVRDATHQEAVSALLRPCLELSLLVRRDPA", "assay": "ITC of PBM peptides against Scrib PDZ3 R1044Q", "format": "binding", "how_it_was_run": "as §1"}, "[8]": {"molecular_target": "T3, Scrib PDZ3 WT (1002–1094) (Homo sapiens, UniProt Q14160)", "T3 sequence (Q14160 1002-1094)": "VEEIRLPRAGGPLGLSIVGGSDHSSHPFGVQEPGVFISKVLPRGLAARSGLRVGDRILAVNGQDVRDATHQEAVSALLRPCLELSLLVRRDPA", "assay": "ITC of PBM peptides against Scrib PDZ3 WT", "format": "binding", "how_it_was_run": "as §1"}, "[9]": {"molecular_target": "Scrib PDZ1 WT (728–815) (Homo sapiens, UniProt Q14160)", "sequence (Q14160 728-815)": "as the sequence (Q14160 728-815 H793A) above, with A66H counted along it", "assay": "Isothermal titration calorimetry", "format": "binding", "how_it_was_run": "as §1"}, "[10]": {"molecular_target": "Scrib PDZ1 Q808H (Homo sapiens, UniProt Q14160, Q808H)", "sequence (Q14160 728-815 Q808H)": "as the sequence (Q14160 728-815 H793A) above, with A66H, Q81H counted along it", "assay": "ITC of PBM peptides against Scrib PDZ1 Q808H", "format": "binding", "how_it_was_run": "as §1"}, "[11]": {"molecular_target": "T4, Scribble PDZ2 R896A (human, UniProt Q14160 860-950, R896A)", "T4 sequence (looked up)": "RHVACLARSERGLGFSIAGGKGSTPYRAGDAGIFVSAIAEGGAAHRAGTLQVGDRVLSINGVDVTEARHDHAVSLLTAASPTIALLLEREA", "assay": "ITC"}, "[12]": {"molecular_target": "Scribble PDZ1 H793A (human, UniProt Q14160 728-815, H793A)", "sequence (Q14160 728-815 H793A)": "as the sequence (Q14160 728-815 H793A) above", "assay": "ITC"}, "[13]": {"molecular_target": "Scribble PDZ1 Q808H (human, UniProt Q14160 728-815, Q808H)", "sequence (Q14160 728-815 Q808H)": "as the sequence (Q14160 728-815 H793A) above, with A66H, Q81H counted along it", "assay": "ITC"}, "[14]": {"molecular_target": "T5, Scribble PDZ3 P1043L (human, UniProt Q14160 1002-1094, P1043L)", "T5 sequence (looked up)": "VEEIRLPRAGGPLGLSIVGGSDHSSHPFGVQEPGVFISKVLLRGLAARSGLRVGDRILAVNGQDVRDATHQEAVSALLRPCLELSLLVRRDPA", "assay": "ITC"}, "[15]": {"molecular_target": "Scribble PDZ1 E814G (human, UniProt Q14160 728-815, E814G)", "sequence (Q14160 728-815 E814G)": "as the sequence (Q14160 728-815 H793A) above, with A66H, E87G counted along it", "assay": "ITC"}, "[16]": {"molecular_target": "T6, Scribble PDZ2 H928A (human, UniProt Q14160 860-950, H928A)", "T6 sequence (looked up)": "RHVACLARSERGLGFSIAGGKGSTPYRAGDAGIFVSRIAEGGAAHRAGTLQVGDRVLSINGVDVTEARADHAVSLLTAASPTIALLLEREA", "assay": "ITC"}, "[17]": {"molecular_target": "T7, Scribble PDZ3 R1044Q (human, UniProt Q14160 1002-1094, R1044Q)", "T7 sequence (looked up)": "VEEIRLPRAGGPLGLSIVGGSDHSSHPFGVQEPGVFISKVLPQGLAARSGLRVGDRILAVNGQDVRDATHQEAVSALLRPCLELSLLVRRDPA", "assay": "ITC"}}, "note": "Read-outs that look alike come from different tables or passages of the source. Peptide text beside a SMILES is read from it."}
{"molecule": "beta-PIX C-terminal peptide", "values": [{"measurement": "Kd", "setting": "[1]", "result": 189, "unit": "µM"}, {"measurement": "Kd", "setting": "[2]", "result": 62.8, "unit": "µM"}, {"measurement": "Kd", "setting": "[3]", "result": 14.1, "unit": "µM"}, {"measurement": "Kd", "setting": "[4]", "result": 3.11, "unit": "µM"}, {"measurement": "Kd", "setting": "[5]", "result": 10.4, "unit": "µM"}]}
{"molecule": "APC C-terminal peptide", "values": [{"measurement": "Kd", "setting": "[1]", "result": 30.6, "unit": "µM"}, {"measurement": "Kd", "setting": "[3]", "result": 27.4, "unit": "µM"}, {"measurement": "Kd", "setting": "[4]", "result": 6.06, "unit": "µM"}]}
{"molecule": "CC(C)C[C@H](NC(=O)[C@@H](N)CCCNC(=N)N)C(=O)N[C@@H](CCC(N)=O)C(=O)N[C@@H](CO)C(=O)N[C@@H](CCC(=O)O)C(=O)N[C@H](C(=O)N[C@@H](CO)C(=O)N[C@H](C(=O)O)C(C)C)[C@@H](C)O", "note": "[Vangl2] (H-RLQSETSV-OH)", "values": [{"measurement": "Kd", "setting": "[6]", "result": "45.1 ± 4.92", "unit": "µM"}, {"measurement": "Kd", "setting": "[7]", "result": "20.9 ± 4.67", "unit": "µM"}, {"measurement": "Kd", "setting": "[8]", "result": "40.2 ± 3.92", "unit": "µM"}, {"measurement": "Kd", "setting": "[9]", "result": "24.5 ± 3.9", "unit": "µM"}, {"measurement": "Kd", "setting": "[10]", "result": "10.4 ± 0.27", "unit": "µM"}]}
{"molecule": "RLQSETSV", "note": "[Vangl2 C-terminal PBM peptide (RLQSETSV)]", "values": [{"measurement": "Kd", "setting": "[11]", "result": 26.7, "unit": "µM"}, {"measurement": "Kd", "setting": "[12]", "result": 29.9, "unit": "µM"}]}
{"molecule": "RSWFETWV", "note": "[superpeptide (synthetic pan-PDZ binding peptide)]", "values": [{"measurement": "Kd", "setting": "[13]", "result": 2.73, "unit": "µM"}, {"measurement": "Kd", "setting": "[14]", "result": 9.75, "unit": "µM"}, {"measurement": "Kd", "setting": "[15]", "result": 2.36, "unit": "µM"}, {"measurement": "Kd", "setting": "[11]", "result": 7.8, "unit": "µM"}, {"measurement": "Kd", "setting": "[16]", "result": 27.7, "unit": "µM"}, {"measurement": "Kd", "setting": "[17]", "result": 7.22, "unit": "µM"}, {"measurement": "Kd", "setting": "[12]", "result": 2.18, "unit": "µM"}]}
